Screens: PubChem BioAssay, several laboratories
An excerpt weighted towards active compounds, which were near 4.2% of everything screened.
SENP1 FRET inh: SENP1 (human) catalytic domain inhibition; recombinant SENP1 catalytic domain, CyPet-SUMO1-YPet FRET cleavage; AID 624204; 360,000 compounds, 0.21% hits; Q9P0U3; inhibition, % at 10 µM;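 active = inhibition at least 30% at 10 µM, raw YFP signal under a set limit, fluorescence ratio 0.5 to 1.5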;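 note: 0% = enzyme with DMSO and 100% = no enzyme wells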
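system = hSENP1 catalytic domain, recombinant | reagent = SFCypet-SUMO1-SFYpet substrate at 25 nM | doses = one dose per compound, 10 µM, 0.5% DMSO | incubation = enzyme reaction for 50 min at room temperature, dark | measured by = FRET, CFP and YFP emission | controls = no-enzyme low, enzyme-DMSO high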
HDAC3 inhib: human HDAC3 inhibition; recombinant HDAC3, fluorogenic peptide/trypsin coupled, fluorescence; inhibition, % at 8.3 µM; O15379; 320,000 compounds, 0.15% hits; in the data active = inhibition above about 26%, passing the limit was not always enough
GAA850 FXN act: activators of GAA850 frataxin (FXN) promoter | HEK293 lucGAA850 FXN promoter luciferase reporter, 24 h; percent of 10 µM SAHA response | activation, % at 6 µM | 360,000 compounds, 0.56% hits | AID 540364;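 active = activation above the average of all compounds screened plus 3 SD, cutoff fixed separately per campaign, cut at about 7.5% in these data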;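 note: 0% = DMSO wells and 100% = 10 µM SAHA wells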
PfM18AAP inh-1: blocks P. falciparum M18 aspartyl aminopeptidase | recombinant PfM18AAP, H-Glu-NHMec fluorogenic cleavage | inhibition, % at 7.35 µM | 290,000 compounds, 1.2% hits | AID 1822;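 active = inhibition above the campaign mean inhibition over all tested compounds plus 3 SD, cut at about 28% in these data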;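 note: 0% = plate median of test compound wells and 100% = 2 mM ZnCl2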
AHR act: human AHR activation; AHR-responsive luciferase reporter cells, luminescence; P35869; 320,000 compounds, 2.5% hits; AID 2796; activation, % at 5 µM; in the data active = activation above about 47%;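 note: 0% = vehicle wells and 100% = reference agonist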
CTSL1 counter-1: blocks F. hepatica cathepsin L1 in PFM18AAP counter-screen. recombinant F. hepatica cathepsin L1, Z-Leu-Arg-MCA fluorescence. inhibition, % at 5.96 µM. 300,000 compounds, 0.49% hits;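 active = inhibition above the mean of all tested compounds plus 3 SD, set per screening campaign, cut at about 17% in these data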;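 note: 0% = plate median of test compound wells and 100% = 1 µM Z-Phe-Ala-diazomethylketone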
PfM18AAP inh-2: confirmation of Plasmodium falciparum M18 aspartyl aminopeptidase inhibitors. inhibition, % at 7.35 µM. 2,400 compounds, 28% hits. recombinant PfM18AAP, H-Glu-NHMec fluorogenic cleavage. shares compounds with PfM18AAP inh-1;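 active = mean inhibition over replicate wells above the hit cutoff set for the earlier primary screen, cut at about 29% in these data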;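 note: 0% = median of test compound wells and 100% = 2 mM ZnCl2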
CTSL1 counter-2: counter-screen for PFM18AAP inhibitors: confirmation of human cathepsin L inhibitors. purified cathepsin L1, Z-Leu-Arg-MCA fluorescence. inhibition, % at 5.96 µM. 2,400 tested, under 10 active. shares compounds with PfM18AAP inh-1. AID 2178;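 active = average inhibition across replicates above the hit cutoff set in the earlier primary screen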;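 note: 0% = median of test compound wells and 100% = Z-Phe-Ala-diazomethylketone 1 µM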
Target sequence (P07711 whole entry, looked up): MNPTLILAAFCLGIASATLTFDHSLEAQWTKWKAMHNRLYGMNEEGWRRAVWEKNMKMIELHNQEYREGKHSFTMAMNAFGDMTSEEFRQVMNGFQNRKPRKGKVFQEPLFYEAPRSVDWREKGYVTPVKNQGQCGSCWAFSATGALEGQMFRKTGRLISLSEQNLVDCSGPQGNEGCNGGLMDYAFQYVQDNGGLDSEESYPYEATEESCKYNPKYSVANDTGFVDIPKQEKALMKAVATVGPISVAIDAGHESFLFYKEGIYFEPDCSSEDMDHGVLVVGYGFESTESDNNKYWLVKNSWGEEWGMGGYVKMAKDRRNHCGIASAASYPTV
An asterisk follows results filed as active; ? = inconclusive; / = no result shown.

SMILES | SENP1 FRET inh | HDAC3 inhib | GAA850 FXN act | PfM18AAP inh-1 | AHR act | CTSL1 counter-1 | PfM18AAP inh-2 | CTSL1 counter-2
CCNC(=O)c1cccc(S(=O)(=O)N2CCCCCC2)c1 | -2 | -2 | 3 | 36* | -1 | -4 | -36 | 0
C=C(CN(C)C)C(=O)c1cc(C)ccc1C | 3 | / | -12 | / | / | / | / | /
Cc1ccccc1OCC(=O)NCC(=O)OCC(=O)c1ccc([N+](=O)[O-])cc1 | -1 | -2 | -2 | 46* | 0 | -7 | -19 | -10
COc1ccc(NC2=C(NC(C)=O)C(=O)c3ccccc3C2=O)cc1 | -1 | 1 | -1 | 1 | 12 | 10 | / | /
O=Cc1ccc(O)c(O)c1 | -1 | 3 | 3 | 48* | 2 | -1 | 31* | -1
N#Cc1c(-c2cccnc2)c2c([nH]c1=S)CCCC2 | 0 | ? | 2 | 33* | 1 | 0 | 51* | -7
COc1ccc(-c2oc3c(c2C(=O)OCCO)C(OCCO)CCC3)cc1 (centres undefined) | 2 | / | / | / | / | / | / | /
Cc1cccc(-n2c(Cc3ccccc3)n[nH]c2=S)c1 | 3 | 9 | 2 | 34* | 1 | 1 | -5 | -13
CN(C)/C=C1\NC(=S)N(c2ccccc2)C1=O | 2 | ? | 0 | 73* | 0 | 0 | 51* | 4
COCCC(=O)Nc1ccc2c(c1)CN(C(=O)CSC)CC2 | 1 | -7 | 0 | 0 | 6 | 0 | / | /
O=C(NNc1ccc(Cl)cc1)c1cccs1 | -1 | / | 3 | 44* | 5 | -2 | 25 | -1
CC(=O)Nc1nc2ccccc2n1CCOc1ccccc1Cl | 1 | -5 | 2 | 4 | 9 | -9 | / | /
Cc1nnc(N/N=C/c2ccccc2C(F)(F)F)n1N | 2 | 1 | -1 | 39* | 23 | 1 | -34 | 2
CCS(=O)(=O)c1ccc(O)c(NC(=O)CC2(CC(=O)O)CCCC2)c1 | 3 | 4 | 1 | -9 | 0 | -4 | / | /
c1ccc(Nc2nc(N3CCCC3)nc(N3CCOCC3)n2)cc1 | 2 | 4 | 1 | / | 1 | 1 | / | /
CCCCNC(=O)C1C(c2ccc(C(F)(F)F)cc2)=Nc2ccccc2N1C(=O)C1CCN(C(C)=O)CC1 (centres undefined) | 3 | / | / | / | / | / | / | /
COc1ccc(C(=O)Nc2cc(Cl)ccc2OC(=O)c2ccc(OC)cc2)cc1 | 3 | / | 6 | 1 | 22 | 0 | / | /
COc1ccc(NC(=S)NNc2ccc(S(=O)(=O)Nc3ccccc3C(=O)O)cc2[N+](=O)[O-])cc1 | 2 | 11 | 0 | 64* | -1 | -2 | 42* | -2
COc1cc(OC)cc(C(=O)/C=C2\Sc3ccccc3N2C)c1 | -43 | 13 | 3 | 47* | -3 | 2 | -48 | 0
O=C(Nc1scc(-c2ccccc2)c1C(=O)O)c1ccco1 | 0 | 2 | 2 | 8 | 5 | 0 | / | /
O=C(Nn1cnnc1)C(c1ccccc1)c1ccccc1 | -1 | -7 | -1 | 43* | 0 | -1 | 21 | -9
CCc1nc2c(OCc3cc(Cl)cc(Cl)c3)cccn2c1N(C)C(=O)c1cccc(OC)c1 | -5 | / | -4 | / | / | / | / | /
C[C@H](NC(=O)c1cc2c(cn1)[nH]c1ccccc12)C(=O)O | -3 | 2 | 2 | 51* | / | / | 27 | 6
COC(=O)C[C@H]1CC[C@@H]2[C@H](COC[C@H](O)CN2S(=O)(=O)c2ccccc2OC)O1 | 3 | / | / | / | / | / | / | /
O=c1c(OC2OC(CO)C(O)C(O)C2O)c(-c2ccc(O)c(O)c2)oc2cc(O)cc(O)c12 (centres undefined) | 23 | 1 | -2 | 62* | 2 | -1 | 46* | 1
Cc1ccc(S(=O)(=O)N2CCSC2=Nc2ccccc2)cc1 | / | -8 | / | -5 | -1 | -19 | / | /
